The subject of series [1] is Rattus norvegicus. Description: Organ distribution in rat blood 2 minutes after intravenous injection. Type of series: ADME, organism-based. The conditions noted are these: in vivo. The method, boiled down: (§1)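 Male Sprague-Dawley rats (220-300 g) given 0.2 mL Se-75 labeled compound (0.5-2.0 μCi) iv via femoral vein under light ether anesthesia; killed under ether by heart removal at set times; organs excised and counted in a well counter. Percent dose per organ from comparison with diluted aliquots of injected dose; blood and muscle totals assume 7% and 40% of body weight. Average of two or three rats, with range.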

Series [2] concerns Rattus norvegicus. Description: Organ distribution in rat blood 2 hr after intravenous injection. The series is classed as ADME, organism-based. The conditions noted are these: in vivo. The method, boiled down:
as §1

For series [3], the system named is Rattus norvegicus. Description: Organ distribution in rat blood 30 minutes after intravenous injection. The conditions noted are these: in vivo, 0.5 h. The series is classed as ADME, organism-based. The method, boiled down:
as §1

Series [4] has as its system Rattus norvegicus. Description: Organ distribution in rat brain 2 minutes after intravenous injection. The series is classed as ADME, organism-based. The conditions noted are these: in vivo. The method, boiled down: as §1
In series [5] the test system is Rattus norvegicus. Description: Organ distribution in rat brain 2 hr after intravenous injection. The conditions noted are these: in vivo. Type of series: ADME, organism-based. Summed up:
as §1

Series [6] deals with Rattus norvegicus. Description: Organ distribution in rat brain 30 minutes after intravenous injection. Type of series: ADME, organism-based. The conditions noted are these: in vivo, 0.5 h. The method, boiled down: as §1
The test system of series [7] is Rattus norvegicus. Description: Organ distribution in rat heart 2 minutes after intravenous injection. The conditions noted are these: in vivo. Type of series: ADME, organism-based. Summed up: as §1
For series [8], the system named is Rattus norvegicus. Description: Organ distribution in rat heart 2 hr after intravenous injection. The conditions noted are these: in vivo. The series is classed as ADME, organism-based. Summed up:
as §1

Series [9] deals with Rattus norvegicus. Description: Organ distribution in rat heart 30 minutes after intravenous injection. Type of series: ADME, organism-based. The conditions noted are these: in vivo, 0.5 h. The method, boiled down: as §1
Series [10] has as its system Rattus norvegicus. Description: Organ distribution in rat kidney 2 minutes after intravenous injection. The conditions noted are these: in vivo. Type of series: ADME, organism-based. Summed up:
as §1

Series [11] relates to Rattus norvegicus. Description: Organ distribution in rat kidney 30 minutes after intravenous injection. Type of series: ADME, organism-based. The conditions noted are these: in vivo, 0.5 h. The method, boiled down:
as §1

Series [12] concerns Rattus norvegicus. Description: Organ distribution in rat liver 2 minutes after intravenous injection. The series is classed as ADME, organism-based. The conditions noted are these: in vivo. The method, boiled down: as §1
The subject of series [13] is Rattus norvegicus. Description: Organ distribution in rat liver 2 hr after intravenous injection. The conditions noted are these: in vivo. Type of series: ADME, organism-based. The method, boiled down:
as §1

Series [14] concerns Rattus norvegicus. Description: Organ distribution in rat liver 30 minutes after intravenous injection. Type of series: ADME, organism-based. The conditions noted are these: in vivo, 0.5 h. The method, boiled down:
as §1

In series [15] the test system is Rattus norvegicus. Description: Organ distribution in rat lung 2 minutes after intravenous injection. The series is classed as ADME, organism-based. The conditions noted are these: in vivo. The method, boiled down:
as §1

Series [16] has as its system Rattus norvegicus. Description: Organ distribution in rat lung 2 hr after intravenous injection. The series is classed as ADME, organism-based. The conditions noted are these: in vivo. Summed up:
as §1

Series [17] concerns Rattus norvegicus. Description: Organ distribution in rat lung 30 minutes after intravenous injection. The series is classed as ADME, organism-based. The conditions noted are these: in vivo, 0.5 h. Summed up: as §1
Series [18] relates to Rattus norvegicus. Description: Organ distribution in rat muscle 2 minutes after intravenous injection. The conditions noted are these: in vivo. Type of series: ADME, organism-based, Muscle tissue. Summed up:
as §1

Series [19] deals with Rattus norvegicus. Description: Organ distribution in rat muscle 2 hr after intravenous injection. The series is classed as ADME, organism-based, Muscle tissue. The conditions noted are these: in vivo. The method, boiled down:
as §1

The subject of series [20] is Rattus norvegicus. Description: Organ distribution in rat muscle 30 minutes after intravenous injection. Type of series: ADME, organism-based, Muscle tissue. The conditions noted are these: in vivo, 0.5 h. Summed up:
as §1

In series [21] the test system is Rattus norvegicus. Description: Organ distribution in rat kidney 2 hr after intravenous injection. The series is classed as ADME, organism-based. The conditions noted are these: in vivo. Summed up: as §1
The subject of series [22] is Rattus norvegicus. Description: Organ distribution in rat blood 30 min after intravenous injection. Type of series: ADME, organism-based. The conditions noted are these: in vivo, 0.5 h. The method, boiled down:
as §1

For `C1CCN(CC[Se]CCN2CCCCC2)CC1`, the Dose/organ was determined as 4.58% in the series on Rattus norvegicus [1]; 0.65% in the series on Rattus norvegicus [2]; 0.87% in the series on Rattus norvegicus [3]; 1.09% in the series on Rattus norvegicus [4]; 1.63% with Rattus norvegicus [5]; 1.49% with Rattus norvegicus [6]. In addition, the Dose/organ with Rattus norvegicus [7] amounted to 3.04%; in the series on Rattus norvegicus [8], 0.19%; with Rattus norvegicus [9] it was 0.89%; in the series on Rattus norvegicus [10], 7.14%; with Rattus norvegicus [11] it was 9.21%; with Rattus norvegicus [12], 12%. For the same compound, the Dose/organ in the series with Rattus norvegicus [13] is given as 15.9%; in the series with Rattus norvegicus [14] it was 14.3%; in the series with Rattus norvegicus [15], 20%; in the series with Rattus norvegicus [16], 0.85%; in the series on Rattus norvegicus [17], 2.83%; with Rattus norvegicus [18], 7.39%. The Dose/organ in the series on Rattus norvegicus [19] was determined as 12%; in the series on Rattus norvegicus [20], 13.4%; in the series on Rattus norvegicus [21], 2.89%.

Take `C1CN(CC[Se]CCN2CCOCC2)CCO1`: the Dose/organ in the series on Rattus norvegicus [1] turned out to be 3.13%; in the series on Rattus norvegicus [2] it was 2.46%; in the series on Rattus norvegicus [3], 2.82%; in the series on Rattus norvegicus [4], 3.19%; with Rattus norvegicus [5], 0.56%; in the series with Rattus norvegicus [6], 1.53%. Moreover, the Dose/organ with Rattus norvegicus [7] was 0.45%; in the series on Rattus norvegicus [8], 0.18%; with Rattus norvegicus [9], 0.22%; with Rattus norvegicus [10], 9.89%; in the series on Rattus norvegicus [11], 4.03%; in the series on Rattus norvegicus [12], 18.3%. Also, the Dose/organ in the series with Rattus norvegicus [13] is 21.7%; in the series on Rattus norvegicus [14] it was 23.2%; in the series on Rattus norvegicus [15], 2.77%; with Rattus norvegicus [16], 0.94%; with Rattus norvegicus [17], 1.79%; in the series on Rattus norvegicus [18] it was 10.5%. For the same compound, the Dose/organ is 17.7% in the series on Rattus norvegicus [19], 14.4% in the series on Rattus norvegicus [20] and 3.42% in the series on Rattus norvegicus [21].

As to `CC(C)N(CC[Se]CCN(C(C)C)C(C)C)C(C)C`, the Dose/organ in the series with Rattus norvegicus [1] was 2.96%; in the series with Rattus norvegicus [2] it was 1.04%; in the series on Rattus norvegicus [3], 1.17%; with Rattus norvegicus [4], 0.25%; with Rattus norvegicus [5] it was 0.35%; with Rattus norvegicus [6] it was 0.33%. Also, the Dose/organ is on record as 2.35% with Rattus norvegicus [7]; 0.3% in the series on Rattus norvegicus [8]; 0.55% with Rattus norvegicus [9]; 11.4% in the series with Rattus norvegicus [10]; 6.19% in the series with Rattus norvegicus [11]; 11.9% in the series on Rattus norvegicus [12]. The Dose/organ with Rattus norvegicus [13] is 13.1%; in the series on Rattus norvegicus [14], 16%; with Rattus norvegicus [15] it was 11.2%; in the series on Rattus norvegicus [16], 1.11%; with Rattus norvegicus [17] it was 3.44%; with Rattus norvegicus [18], 9.88%. For the same compound, the Dose/organ was 15% in the series with Rattus norvegicus [19], 14.2% in the series with Rattus norvegicus [20] and 2.28% in the series with Rattus norvegicus [21].

Regarding `CN(C)CC[Se]CCN(C)C`, the Dose/organ in the series on Rattus norvegicus [1] turned out to be 2.82%; with Rattus norvegicus [2], 0.53%; with Rattus norvegicus [4], 0.49%; in the series on Rattus norvegicus [5], 0.71%; with Rattus norvegicus [6], 0.49%; with Rattus norvegicus [7], 2.21%. In addition, the Dose/organ in the series on Rattus norvegicus [8] worked out at 0.54%; in the series with Rattus norvegicus [9], 0.81%; with Rattus norvegicus [10], 9.46%; in the series on Rattus norvegicus [11] it was 5.6%; with Rattus norvegicus [12] it was 12.82%; in the series with Rattus norvegicus [13] it was 12.2%. The Dose/organ with Rattus norvegicus [14] stood at 15.1%; in the series with Rattus norvegicus [15] it was 11.36%; with Rattus norvegicus [16], 4.74%; in the series on Rattus norvegicus [17], 5.77%; with Rattus norvegicus [18] it was 14.1%; in the series on Rattus norvegicus [19] it was 15.2%. In addition, the figures for the Dose/organ in the series with Rattus norvegicus [20], with Rattus norvegicus [22] and in the series with Rattus norvegicus [21] were 11.8%, 0.74% and 3.92%, respectively.

In the case of `C[N+](C)(C)CC[Se]CC[N+](C)(C)C`, the Dose/organ in the series with Rattus norvegicus [2] is on record as 0.36%; in the series with Rattus norvegicus [3] it was 5.16%; in the series with Rattus norvegicus [5] it was 0.06%; in the series with Rattus norvegicus [6], 0.06%; in the series with Rattus norvegicus [8], 0.05%; in the series on Rattus norvegicus [9], 0.15%. In addition, the Dose/organ with Rattus norvegicus [11] amounted to 6.01%; in the series with Rattus norvegicus [13], 3.04%; in the series with Rattus norvegicus [14], 5.74%; with Rattus norvegicus [16], 0.2%; in the series with Rattus norvegicus [17], 0.63%; with Rattus norvegicus [19], 5.48%. Moreover, the Dose/organ is reported as 9.52% with Rattus norvegicus [20] and 2.75% in the series with Rattus norvegicus [21].

For the origin of these results see ChEMBL document CHEMBL1121543, “Synthesis of selenium-75 labeled tertiary diamines: new brain imaging agents” (J Med Chem, 1980).
